Activity calls are given as the source filed them. The rule behind the calls is not given here.
Legend:
OCI-AML-3 [1] = assay: Antiproliferative activity against human OCI-AML-3 cells harbouring DNMT3A-R882C and NPM1c mutants co-expressing wild-type p53 at 0.125 to 0.25 uM assessed as decrease in cell viability in combination of 1 to 5 uM nutlin-3 after 72 hrs by WST-1 assay; type: functional, cell-based; settings: dose 0.125-0.25 µM
Method in brief: (§1)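 WST-1 viability of OCI-AML3 combinations. 20,000 cells per well treated with 0.25 µmol/L JQ1 plus the partner compound (Nutlin-3 0–2 µmol/L or 1–5 µmol/L; TSA 20 nmol/L; vorinostat 0.625 µmol/L; sodium butyrate 0.5 mmol/L; daunorubicin 0–50 nmol/L), applied together for 72 h. Read at 450 nm and expressed as % of untreated. Three experiments run in triplicate.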

Raji [2] = assay: Antiproliferative activity against human Raji cells assessed as decrease in cell viability after 96 hrs by WST-1 assay; type: functional, cell-based
Method in brief: (§2)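 WST-1 viability assay. 2 × 10^4 cells per well with compound, incubated for the indicated times, read at 450 nm 2–4 h after WST-1 addition. Viability is given as % of untreated cells by optical density. Compounds are dissolved in DMSO and diluted in PBS.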

K562 [3] = assay: Antiproliferative activity against human K562 cells assessed as decrease in cell viability after 96 hrs by WST-1 assay; type: functional, cell-based; method in brief: as §2
OCI-AML-3 [4] = assay: Antiproliferative activity against human OCI-AML-3 cells harbouring DNMT3A-R882C and NPM1c mutants co-expressing wild-type p53 assessed as decrease in cell viability after 96 hrs by WST-1 assay; type: functional, cell-based; method in brief: as §2
OCI-AML-3 [5] = assay: Induction of DNA damage in human OCI-AML-3 cells harbouring DNMT3A-R882C and NPM1c mutants co-expressing wild-type p53 at 0.25 uM assessed as induction of gammaH2AX incubated for 24 hrs in combination with 10 uM KU60019 by immunolabeling method; type: functional, cell-based
Method in brief: (§3)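 OCI-AML3 cells treated 24 h with 0.25 µmol/L JQ1, alone or with 10 µmol/L KU60019, […] caffeine or 1 µmol/L NU7026 added together. Cells cytospun, fixed in 4% paraformaldehyde and permeabilized with 0.2% Triton X-100. Stained with anti-γH2AX (1:500) and anti-53BP1 (1:1000) for 1 h at RT, then fluorescent secondaries and DAPI. Pan-nuclear γH2AX cells and 53BP1 foci scored by microscopy. Three experiments.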

OCI-AML-3 [6] = assay: Induction of apoptosis in human OCI-AML-3 cells harbouring DNMT3A-R882C and NPM1c mutants co-expressing wild-type p53 at 0.25 uM measured after 24 hrs by Annexin V/PI staining based flow cytometry method; type: functional, cell-based
Method in brief: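 OCI-AML3 cells treated for 24 h with 0.25 µmol/L JQ1, Nutlin-3 or both. Stained with annexin V and propidium iodide and analyzed by flow cytometry. Quadrant analysis of apoptotic populations.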

OCI-AML-3 [7] = assay: Antiproliferative activity against human OCI-AML-3 cells harbouring DNMT3A-R882C and NPM1c mutants co-expressing wild-type p53 at 0.25 uM assessed as decrease in cell viability in combination of 0.625 uM vorinostat after 72 hrs by WST-1 assay; type: functional, cell-based; method in brief: as §1
OCI-AML-3 [8] = assay: Induction of DNA damage in human OCI-AML-3 cells harbouring DNMT3A-R882C and NPM1c mutants co-expressing wild-type p53 at 0.25 uM assessed as induction of gammaH2AX incubated for 24 hrs in combination with 1 uM NU7026 by immunolabeling method; type: functional, cell-based; method in brief: as §3
OCI-AML-3 [9] = assay: Induction of DNA damage in human OCI-AML-3 cells harbouring DNMT3A-R882C and NPM1c mutants co-expressing wild-type p53 at 0.25 uM assessed as increase in pyknotic nuclei incubated for 48 hrs by DAPI staining method; type: functional
Method in brief: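 OCI-AML3 cells treated with 0.25 µmol/L JQ1 for 48 h, cytospun and fixed. DAPI-stained nuclei examined by fluorescence microscopy and the percentage of pyknotic nuclei scored.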

OCI-AML-3 [10] = assay: Antiproliferative activity against human OCI-AML-3 cells harbouring DNMT3A-R882C and NPM1c mutants co-expressing wild-type p53 at 0.25 uM assessed as decrease in cell viability in combination of 5 to 50 nM daunorubicin after 72 hrs by WST-1 assay; type: functional, cell-based; method in brief: as §1
OCI-AML-3 [11] = assay: Induction of apoptosis in human OCI-AML-3 cells harbouring DNMT3A-R882C and NPM1c mutants co-expressing wild-type p53 at 0.25 uM assessed as activation of caspase 3/7 measured after 24 hrs by Caspase-Glo 3/7 assay; type: functional, cell-based
Method in brief: (§4)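 Caspase-Glo 3/7 luminescence assay. OCI-AML3, Raji or K562 cells plated at 20,000 per well and treated with 0.25 µmol/L JQ1, with or without 20 nmol/L TSA. Luminescence read at 2, 4 or 24 h.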

OCI-AML-3 [12] = assay: Antiproliferative activity against human OCI-AML-3 cells harbouring DNMT3A-R882C and NPM1c mutants co-expressing wild-type p53 at 1 uM assessed as decrease in cell viability after 96 hrs by WST-1 assay; type: functional, cell-based; method in brief: as §2
OCI-AML-3 [13] = assay: Induction of apoptosis in human OCI-AML-3 cells harbouring DNMT3A-R882C and NPM1c mutants co-expressing wild-type p53 at 0.25 uM assessed as activation of caspase 3/7 measured at 2 hrs by Caspase-Glo 3/7 assay; type: functional, cell-based; method in brief: as §4
Raji [14] = assay: Induction of apoptosis in human Raji cells at 0.25 uM assessed as activation of caspase 3/7 measured after 24 hrs by Caspase-Glo 3/7 assay; type: functional, cell-based; method in brief: as §4
OCI-AML-3 [15] = assay: Induction of apoptosis in human OCI-AML-3 cells harbouring DNMT3A-R882C and NPM1c mutants co-expressing wild-type p53 at 0.25 uM assessed as activation of caspase 3/7 measured in combination of 20 nM trichostatin A after 24 hrs by Caspase-Glo 3/7 assay; type: functional, cell-based; method in brief: as §4
OCI-AML-3 [16] = assay: Induction of DNA damage in human OCI-AML-3 cells harbouring DNMT3A-R882C and NPM1c mutants co-expressing wild-type p53 at 0.25 uM assessed as increase in 53BP1 foci incubated for 24 hrs by immunolabeling method; type: functional, cell-based; method in brief: as §3
OCI-AML-3 [17] = assay: Antiproliferative activity against human OCI-AML-3 cells harbouring DNMT3A-R882C and NPM1c mutants co-expressing wild-type p53 at 0.25 uM assessed as cell death after 96 hrs by trypan blue assay; type: functional, cell-based
Method in brief: (§5)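 OCI-AML3 growth curves. 80,000 cells per well in medium with or without 0.25 µmol/L JQ1. Viable cells counted by trypan blue exclusion every 24 h up to 96 h.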

OCI-AML-3 [18] = assay: Antiproliferative activity against human OCI-AML-3 cells harbouring DNMT3A-R882C and NPM1c mutants co-expressing wild-type p53 at 0.25 uM assessed as decrease in cell viability after 96 hrs by trypan blue assay; type: functional, cell-based; method in brief: as §5
OCI-AML-3 [19] = assay: Induction of DNA damage in human OCI-AML-3 cells harbouring DNMT3A-R882C and NPM1c mutants co-expressing wild-type p53 at 0.25 uM assessed as increase in PCNA labelling for 48 hrs by DAPI staining method; type: functional, cell-based
OCI-AML-3 [20] = assay: Induction of apoptosis in human OCI-AML-3 cells harbouring DNMT3A-R882C and NPM1c mutants co-expressing wild-type p53 at 0.25 uM assessed as activation of caspase 3/7 measured at 4 hrs by Caspase-Glo 3/7 assay; type: functional, cell-based; method in brief: as §4
OCI-AML-3 [21] = assay: Induction of DNA damage in human OCI-AML-3 cells harbouring DNMT3A-R882C and NPM1c mutants co-expressing wild-type p53 at 0.25 uM assessed as induction of gammaH2AX incubated for 24 hrs in combination with […] by immunolabeling method; type: functional, cell-based; method in brief: as §3
OCI-AML-3 [22] = assay: Induction of DNA damage in human OCI-AML-3 cells harbouring DNMT3A-R882C and NPM1c mutants co-expressing wild-type p53 at 0.25 uM assessed as increase in pan-nuclear gammaH2AX foci incubated for 24 hrs by immunolabeling method; type: functional, cell-based; method in brief: as §3
K562 [23] = assay: Induction of apoptosis in human K562 cells at 0.25 uM assessed as activation of caspase 3/7 measured after 24 hrs by Caspase-Glo 3/7 assay; type: functional, cell-based; method in brief: as §4
OCI-AML-3 [24] = assay: Induction of apoptosis in human OCI-AML-3 cells harbouring DNMT3A-R882C and NPM1c mutants co-expressing wild-type p53 at 0.25 uM assessed as activation of caspase 8 measured after 24 hrs by Caspase-Glo 8 assay; type: functional, cell-based
Method in brief: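 Caspase-Glo 8 luminescence assay. OCI-AML3 cells plated at 20,000 per well and treated with 0.25 µmol/L JQ1 for 24 h. BI-2536 at 1 µmol/L used as positive control.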

OCI-AML-3 [25] = assay: Antiproliferative activity against human OCI-AML-3 cells harbouring DNMT3A-R882C and NPM1c mutants co-expressing wild-type p53 at 0.25 uM assessed as decrease in cell viability in combination of 0.5 mM sodium butyrate after 72 hrs by WST-1 assay; type: functional, cell-based; method in brief: as §1
OCI-AML-3 [26] = assay: Antiproliferative activity against human OCI-AML-3 cells harbouring DNMT3A-R882C and NPM1c mutants co-expressing wild-type p53 at 0.25 uM assessed as decrease in cell viability in combination of 20 nM trichostatin A after 72 hrs by WST-1 assay; type: functional, cell-based; method in brief: as §1
OCI-AML-3 [27] = assay: Induction of apoptosis in human OCI-AML-3 cells harbouring DNMT3A-R882C and NPM1c mutants co-expressing wild-type p53 at 1 uM assessed as activation of caspase 8 measured after 24 hrs by Caspase-Glo 8 assay; type: functional, cell-based
Method in brief: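 OCI-AML3 cells plated at 20,000 per well and treated for 24 h. Caspase 8 activation read as luminescent signal with the Caspase-Glo 8 kit; 1 µmol/L is the positive-control level used. Mean of at least three independent experiments ± SEM; Student's t-test, P < 0.05.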

OCI-AML-3 [28] = assay: Antiproliferative activity against human OCI-AML-3 cells harbouring DNMT3A-R882C and NPM1c mutants co-expressing wild-type p53 at 1 to 5 uM assessed as decrease in cell viability after 72 hrs by WST-1 assay; type: functional, cell-based; settings: dose 1-5 µM
Method in brief: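 OCI-AML3 cells (DNMT3A-R882, NPM1c, p53 wild-type) in RPMI 1640 with 10% FCS, L-glutamine, penicillin and streptomycin. Cells plated at 2 × 10^4 per well and exposed for 72 h; DMSO stocks diluted in PBS. WST-1 added and absorbance read at 450 nm 2–4 h later. Viability taken relative to untreated cells (100%). Three experiments in triplicate, mean ± SEM.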

## COc1ccc(C2=NC(c3ccc(Cl)cc3)C(c3ccc(Cl)cc3)N2C(=O)N2CCNC(=O)C2)c(OC(C)C)c1.Cc1sc2c(c1C)C(c1ccc(Cl)cc1)=N[C@@H](CC(=O)OC(C)(C)C)c1nnc(C)n1-2 (stereo unspecified)
OCI-AML-3 [1]
  Activity: Active

## Cc1sc2c(c1C)C(c1ccc(Cl)cc1)=N[C@H](CC(=O)OC(C)(C)C)c1nnc(C)n1-2
Raji [2]
  Activity: inactive
K562 [3]
  Activity: inactive
OCI-AML-3 [4]; dose 1.0 µM
  Activity: inactive

## C[C@@H]1CN(CC(=O)Nc2ccc3c(c2)Cc2cccc(-c4cc(=O)cc(N5CCOCC5)o4)c2S3)C[C@H](C)O1.Cc1sc2c(c1C)C(c1ccc(Cl)cc1)=N[C@@H](CC(=O)OC(C)(C)C)c1nnc(C)n1-2
OCI-AML-3 [5]
  Activity: inactive

## Cc1sc2c(c1C)C(c1ccc(Cl)cc1)=N[C@@H](CC(=O)OC(C)(C)C)c1nnc(C)n1-2
OCI-AML-3 [6]
  Activity: Active
OCI-AML-3 [7]
  Activity: Active
OCI-AML-3 [8]
  Activity: inactive
Raji [2]
  IC50: ~1000 nM
OCI-AML-3 [9]
  Activity: 3.2%
K562 [3]; K562, 96 h
  IC50: > 2000 nM
OCI-AML-3 [10]
  Activity: Active
OCI-AML-3 [11]
  Activity: Active
OCI-AML-3 [12]
  Activity: Active
OCI-AML-3 [13]
  Activity: inactive
Raji [14]
  Activity: Active
OCI-AML-3 [15]
  Activity: Active
OCI-AML-3 [16]
  Activity: Active
OCI-AML-3 [17]
  Activity: Active
OCI-AML-3 [4]; OCI-AML-3, 96 h
  IC50: ~500 nM
OCI-AML-3 [18]
  Activity: Active
OCI-AML-3 [19]
  Activity: Active
OCI-AML-3 [20]
  Activity: inactive
OCI-AML-3 [21]
  Activity: inactive
OCI-AML-3 [22]
  Activity: inactive
K562 [23]
  Activity: inactive
OCI-AML-3 [24]
  Activity: inactive
OCI-AML-3 [25]
  Activity: Active
OCI-AML-3 [26]
  Activity: Active

## CC[C@@H]1C(=O)N(C)c2cnc(Nc3ccc(C(=O)NC4CCN(C)CC4)cc3OC)nc2N1C1CCCC1
OCI-AML-3 [27]
  Activity: Active

## COc1ccc(C2=NC(c3ccc(Cl)cc3)C(c3ccc(Cl)cc3)N2C(=O)N2CCNC(=O)C2)c(OC(C)C)c1 (stereo unspecified)
OCI-AML-3 [28]
  Activity: inactive
